This is an account of results in ChEMBL document CHEMBL4261634, “Design and optimization of 2,3-dihydrobenzo[b][1,4]dioxine propanoic acids as novel GPR40 agonists with improved pharmacokinetic and safety profiles” (Bioorg Med Chem, 2018).

The target of series [1] is Cytochrome P450 2C19 (Homo sapiens, UniProt P33261). Nature of the series: Inhibition of CYP2C19 (unknown origin). The format is ADME.
A short description of series [2]: AUC (0 to t) in Sprague-Dawley rat at 10 mg/kg, po by LC-ESI-MS analysis. The format is ADME, organism-based. To be noted: in vivo. Summed up: (§1)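 SD rats dosed orally (3 or 10 mg/kg) or by intravenous injection (1 mg/kg). Plasma PK parameters derived per route: Cmax, AUC0-t, Tmax, t1/2 and F after oral dosing; CL, AUC0-t, MRT, t1/2 and Vdss after iv dosing. Mean ± SD from three independent experiments (n = 3).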

Series [3] is described as follows: Clearance in Sprague-Dawley rat at 1 mg/kg, iv by LC-ESI-MS analysis. Format: ADME, organism-based. To be noted: in vivo. Summed up: as §1
The nature of series [4]: Cmax in Sprague-Dawley rat at 3 mg/kg, po by LC-ESI-MS analysis. Format: ADME, organism-based. Details: dose 3 mg/kg, route oral. To be noted: in vivo. In short, it runs like this: as §1
Series [5] is described as follows: Elimination half life in Sprague-Dawley rat at 3 mg/kg, po by LC-ESI-MS analysis. Format: ADME, organism-based. As to conditions: in vivo, read-out: beta t1/2 (converted). In short, it runs like this: as §1
The target of series [6] is Voltage-gated inwardly rectifying potassium channel KCNH2 (Homo sapiens, UniProt Q12809). Nature of the series: Inhibition of human ERG by patch-clamp assay. Summed up: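 hERG K+ channel inhibition measured by patch clamp to give IC50.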
(Patch clamp records ionic current or voltage across a cell membrane.)

The target of series [7] is Cytochrome P450 2C9 (Homo sapiens, UniProt P11712). The series is described as follows: Inhibition of CYP2C9 (unknown origin). The format is ADME.
For series [8], the target named is Free fatty acid receptor 1 (Homo sapiens, UniProt O14842). The series is described as follows: Agonist activity at GPR40 (unknown origin). The format is functional. In short, it runs like this: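 Human GPR40 activity read by calcium mobilization to give EC50. Emax expressed relative to linoleic acid as 100%. Mean ± SD, n = 3.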
The test system of series [9] is Rattus norvegicus. The series is described as follows: Subacute toxicity in Sprague-Dawley rat assessed as effect on food intake at 50 to 100 mg/kg, po administered once daily for 2 weeks. Format: organism-based. As to conditions: in vivo, 336 h. Summed up: (§2)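 SD rats dosed orally once daily for two weeks at 50 mg/kg and 100 mg/kg. Subacute toxicity was assessed over the dosing period from survival rate, behaviour, food intake and organ coefficients.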

The nature of series [10]: Cmax in Sprague-Dawley rat at 10 mg/kg, po by LC-ESI-MS analysis. Further details: dose 10 mg/kg, route oral. As to conditions: in vivo. The format is ADME, organism-based. Summed up:
as §1

In series [11] the test system is Rattus norvegicus. The series is described as follows: Subacute toxicity in Sprague-Dawley rat assessed as effect on survival rate at 50 to 100 mg/kg, po administered once daily for 2 weeks. As to conditions: in vivo, 336 h. The format is organism-based. In short, it runs like this:
as §2

In series [12] the target is T1, Cytochrome P450 2B6 (Homo sapiens, UniProt P20813).
T1 sequence (P20813 whole entry): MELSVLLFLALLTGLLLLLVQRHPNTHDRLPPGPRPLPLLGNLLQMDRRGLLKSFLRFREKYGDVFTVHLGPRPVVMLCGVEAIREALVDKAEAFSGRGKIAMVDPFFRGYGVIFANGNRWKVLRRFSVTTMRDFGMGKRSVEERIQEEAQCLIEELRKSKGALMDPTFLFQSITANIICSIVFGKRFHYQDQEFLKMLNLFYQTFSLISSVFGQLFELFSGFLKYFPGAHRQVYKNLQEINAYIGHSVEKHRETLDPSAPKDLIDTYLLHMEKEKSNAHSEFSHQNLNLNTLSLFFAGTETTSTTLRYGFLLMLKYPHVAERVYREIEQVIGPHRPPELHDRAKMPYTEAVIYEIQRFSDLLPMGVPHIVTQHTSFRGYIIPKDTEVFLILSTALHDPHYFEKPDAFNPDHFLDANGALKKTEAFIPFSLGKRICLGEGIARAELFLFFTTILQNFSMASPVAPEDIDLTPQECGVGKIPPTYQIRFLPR
Nature of the series: Inhibition of CYP2B6 (unknown origin). The format is ADME.

In series [13] the target is T2, Glucose-dependent insulinotropic receptor (Homo sapiens, UniProt Q8TDV5).
T2 sequence (Q8TDV5 whole entry): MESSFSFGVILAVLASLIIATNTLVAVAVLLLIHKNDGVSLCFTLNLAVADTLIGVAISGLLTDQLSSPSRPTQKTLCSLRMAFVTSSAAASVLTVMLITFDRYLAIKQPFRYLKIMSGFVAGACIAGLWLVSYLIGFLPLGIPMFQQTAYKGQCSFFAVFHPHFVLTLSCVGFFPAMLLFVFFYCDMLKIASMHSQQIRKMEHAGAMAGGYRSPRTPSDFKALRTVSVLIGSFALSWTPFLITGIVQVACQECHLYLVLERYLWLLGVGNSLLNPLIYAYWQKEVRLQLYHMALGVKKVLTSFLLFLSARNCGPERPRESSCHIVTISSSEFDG
Nature of the series: Agonist activity at GPR119 (unknown origin). Format: functional.

For series [14], the target named is Cytochrome P450 2D6 (Homo sapiens, UniProt P10635). Nature of the series: Inhibition of CYP2D6 (unknown origin). The format is ADME.
For series [15], the system named is Hepatocyte. Nature of the series: Toxicity in sandwich-cultured Sprague-Dawley rat hepatocytes assessed as inhibition of hepatobiliary transport by measuring biliary excretion index at 5 to 40 uM after 15 mins in presence of d8-TCA by LC-MS/MS analysis. Format: cell-based. To be noted: 0.25 h. Summed up: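 Sandwich-cultured rat hepatocytes incubated with compound and d8-TCA in standard (Ca2+-containing) or Ca2+-free buffer. Cellular d8-TCA measured, and the biliary excretion index calculated as the fraction of accumulated bile acid excreted into bile. Mean of three independent experiments.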

Series [16] has as its target T3, Free fatty acid receptor 3 (Homo sapiens) (UniProt O14843).
T3 sequence (whole entry): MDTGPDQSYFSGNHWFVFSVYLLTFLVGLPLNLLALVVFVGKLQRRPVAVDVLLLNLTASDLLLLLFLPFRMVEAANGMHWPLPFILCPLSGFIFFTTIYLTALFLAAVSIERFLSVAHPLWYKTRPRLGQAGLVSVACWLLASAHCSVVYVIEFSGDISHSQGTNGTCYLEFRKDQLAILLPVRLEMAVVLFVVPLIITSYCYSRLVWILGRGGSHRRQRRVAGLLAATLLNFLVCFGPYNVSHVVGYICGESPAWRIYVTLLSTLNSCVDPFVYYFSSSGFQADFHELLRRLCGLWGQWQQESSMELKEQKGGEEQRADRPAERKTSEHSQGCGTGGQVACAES
The series is described as follows: Agonist activity at GPR41 (unknown origin) up to 100 uM. Format: functional.

Series [17] deals with Rattus norvegicus. The series is described as follows: Antidiabetic activity in Sprague-Dawley rat assessed as reduction in blood glucose excursion at 10 to 20 mg/kg, po administered 60 mins prior to glucose challenge by OGTT. The format is functional, organism-based. Summed up:
(§3)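 OGTT in SD rats: compound given orally 60 min before a 3.0 g/kg glucose challenge. Blood glucose followed over time, and AUC0-60min or AUC0-120min calculated versus vehicle group. Mean ± SD, n = 8.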

The subject of series [18] is Rattus norvegicus. Nature of the series: Subacute toxicity in Sprague-Dawley rat assessed as effect on behavior at 50 to 100 mg/kg, po administered once daily for 2 weeks. The format is organism-based. To be noted: in vivo, 336 h. In short, it runs like this: as §2
Series [19] deals with Rattus norvegicus. The series is described as follows: Antidiabetic activity in Sprague-Dawley rat assessed as reduction in blood glucose AUC (0 to 60 mins) at 10 to 20 mg/kg, po administered 60 mins prior to glucose challenge by OGTT. Format: functional, organism-based. In short, it runs like this:
as §3

The test system of series [20] is Salmonella typhimurium. Nature of the series: Mutagenicity in Salmonella typhimurium by Ames test. The format is toxicity, organism-based. As to conditions: salmonella enterica subsp. enterica serovar typhimurium. On the technique in general: The Ames test detects mutagens through reverse mutation in bacteria.
A short description of series [21]: MRT in Sprague-Dawley rat at 1 mg/kg, iv by LC-ESI-MS analysis. Format: ADME, organism-based. To be noted: in vivo. Summed up: as §1
Series [22] concerns the target Cytochrome P450 3A4 (Homo sapiens, UniProt P08684). Nature of the series: Inhibition of CYP3A4 (unknown origin). Format: ADME.

Molecules are shown by their SMILES. The source made the active and inactive calls. The rule behind the calls is not given here. Bounds are passed on as bounds.

Chain of Cytochrome P450 3A4 (P08684 whole entry): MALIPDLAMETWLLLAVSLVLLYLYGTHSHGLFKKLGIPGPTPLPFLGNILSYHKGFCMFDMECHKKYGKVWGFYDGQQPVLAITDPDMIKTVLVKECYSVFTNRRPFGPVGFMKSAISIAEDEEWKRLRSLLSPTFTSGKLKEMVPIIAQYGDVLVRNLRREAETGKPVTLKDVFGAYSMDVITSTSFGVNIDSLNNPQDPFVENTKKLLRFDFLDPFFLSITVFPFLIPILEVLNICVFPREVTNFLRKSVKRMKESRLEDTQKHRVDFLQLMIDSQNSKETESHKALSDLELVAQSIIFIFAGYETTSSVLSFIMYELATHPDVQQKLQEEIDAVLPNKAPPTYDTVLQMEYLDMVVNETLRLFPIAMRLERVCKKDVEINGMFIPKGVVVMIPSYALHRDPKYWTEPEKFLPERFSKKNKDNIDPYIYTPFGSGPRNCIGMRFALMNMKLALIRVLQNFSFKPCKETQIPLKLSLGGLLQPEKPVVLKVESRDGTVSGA
Chain of Cytochrome P450 2D6 (P10635 whole entry): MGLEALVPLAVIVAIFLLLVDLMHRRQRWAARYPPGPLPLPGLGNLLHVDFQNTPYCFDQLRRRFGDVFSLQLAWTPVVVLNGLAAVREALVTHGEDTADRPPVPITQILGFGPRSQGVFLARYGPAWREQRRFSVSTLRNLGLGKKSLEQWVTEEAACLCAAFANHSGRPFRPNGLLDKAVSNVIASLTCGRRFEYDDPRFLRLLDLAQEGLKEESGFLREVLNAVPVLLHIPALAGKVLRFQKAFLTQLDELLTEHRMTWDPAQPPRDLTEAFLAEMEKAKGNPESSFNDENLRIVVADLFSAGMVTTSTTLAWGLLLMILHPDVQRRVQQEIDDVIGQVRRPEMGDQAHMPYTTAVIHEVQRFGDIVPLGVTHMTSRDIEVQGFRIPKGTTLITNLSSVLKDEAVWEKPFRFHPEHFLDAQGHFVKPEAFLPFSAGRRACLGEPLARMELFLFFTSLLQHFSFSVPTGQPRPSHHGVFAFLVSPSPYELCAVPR
Chain of Cytochrome P450 2C19 (P33261 whole entry): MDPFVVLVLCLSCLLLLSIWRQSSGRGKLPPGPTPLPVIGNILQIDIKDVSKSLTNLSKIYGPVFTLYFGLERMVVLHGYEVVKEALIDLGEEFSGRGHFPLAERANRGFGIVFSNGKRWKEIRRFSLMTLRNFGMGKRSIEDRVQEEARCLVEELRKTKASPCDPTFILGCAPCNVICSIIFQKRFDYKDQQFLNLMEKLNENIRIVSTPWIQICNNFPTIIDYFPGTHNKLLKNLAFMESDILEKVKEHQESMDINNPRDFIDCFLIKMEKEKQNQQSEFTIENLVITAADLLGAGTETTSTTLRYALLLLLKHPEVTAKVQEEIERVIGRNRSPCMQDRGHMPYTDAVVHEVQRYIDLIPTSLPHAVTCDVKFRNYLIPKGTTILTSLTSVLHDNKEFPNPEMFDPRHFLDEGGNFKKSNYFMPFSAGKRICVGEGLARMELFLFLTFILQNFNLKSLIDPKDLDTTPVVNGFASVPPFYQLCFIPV
Chain of Voltage-gated inwardly rectifying potassium channel KCNH2 (Q12809 whole entry): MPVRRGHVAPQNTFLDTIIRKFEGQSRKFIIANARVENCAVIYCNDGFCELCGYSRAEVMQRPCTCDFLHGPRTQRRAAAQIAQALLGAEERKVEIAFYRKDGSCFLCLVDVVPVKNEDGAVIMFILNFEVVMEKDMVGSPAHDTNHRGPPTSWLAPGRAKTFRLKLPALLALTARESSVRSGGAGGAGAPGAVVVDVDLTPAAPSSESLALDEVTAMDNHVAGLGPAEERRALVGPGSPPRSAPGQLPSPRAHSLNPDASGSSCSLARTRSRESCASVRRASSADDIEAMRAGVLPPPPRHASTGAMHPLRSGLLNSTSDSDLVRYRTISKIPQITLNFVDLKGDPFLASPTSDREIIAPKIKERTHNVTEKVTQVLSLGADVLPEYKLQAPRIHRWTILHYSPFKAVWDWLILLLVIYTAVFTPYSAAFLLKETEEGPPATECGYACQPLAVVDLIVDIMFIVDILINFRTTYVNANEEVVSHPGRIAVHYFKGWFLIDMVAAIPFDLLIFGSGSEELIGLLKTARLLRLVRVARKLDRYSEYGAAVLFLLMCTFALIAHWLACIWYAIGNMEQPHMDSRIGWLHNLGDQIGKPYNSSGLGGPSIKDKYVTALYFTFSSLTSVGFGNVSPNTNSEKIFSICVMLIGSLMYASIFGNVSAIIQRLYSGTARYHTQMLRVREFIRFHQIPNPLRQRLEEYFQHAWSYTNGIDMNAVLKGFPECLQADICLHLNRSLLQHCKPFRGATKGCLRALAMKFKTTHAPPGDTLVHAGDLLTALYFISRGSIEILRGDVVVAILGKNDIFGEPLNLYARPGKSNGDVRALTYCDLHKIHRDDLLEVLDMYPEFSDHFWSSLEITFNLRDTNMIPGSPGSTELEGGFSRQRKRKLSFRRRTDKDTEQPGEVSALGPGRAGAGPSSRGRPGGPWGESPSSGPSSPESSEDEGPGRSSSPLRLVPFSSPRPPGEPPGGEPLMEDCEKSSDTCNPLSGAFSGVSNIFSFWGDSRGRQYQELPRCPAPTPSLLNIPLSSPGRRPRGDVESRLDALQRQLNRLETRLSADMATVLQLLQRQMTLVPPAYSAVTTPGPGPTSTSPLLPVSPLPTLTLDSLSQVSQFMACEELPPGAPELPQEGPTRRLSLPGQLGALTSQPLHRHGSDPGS
Chain of Cytochrome P450 2C9 (P11712 whole entry): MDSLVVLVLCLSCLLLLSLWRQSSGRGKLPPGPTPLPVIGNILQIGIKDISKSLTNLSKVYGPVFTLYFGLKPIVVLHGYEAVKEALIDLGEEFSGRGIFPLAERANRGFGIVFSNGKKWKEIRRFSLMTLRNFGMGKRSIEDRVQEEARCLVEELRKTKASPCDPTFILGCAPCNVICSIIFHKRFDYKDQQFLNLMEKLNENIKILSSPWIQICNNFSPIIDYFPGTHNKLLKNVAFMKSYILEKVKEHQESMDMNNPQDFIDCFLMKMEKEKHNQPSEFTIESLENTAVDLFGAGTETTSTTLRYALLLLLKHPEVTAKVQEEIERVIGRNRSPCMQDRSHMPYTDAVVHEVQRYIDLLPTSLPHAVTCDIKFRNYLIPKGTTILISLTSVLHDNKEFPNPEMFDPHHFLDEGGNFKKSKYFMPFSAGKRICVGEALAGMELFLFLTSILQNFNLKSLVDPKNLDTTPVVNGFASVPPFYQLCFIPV
Chain of Free fatty acid receptor 1 (O14842 whole entry): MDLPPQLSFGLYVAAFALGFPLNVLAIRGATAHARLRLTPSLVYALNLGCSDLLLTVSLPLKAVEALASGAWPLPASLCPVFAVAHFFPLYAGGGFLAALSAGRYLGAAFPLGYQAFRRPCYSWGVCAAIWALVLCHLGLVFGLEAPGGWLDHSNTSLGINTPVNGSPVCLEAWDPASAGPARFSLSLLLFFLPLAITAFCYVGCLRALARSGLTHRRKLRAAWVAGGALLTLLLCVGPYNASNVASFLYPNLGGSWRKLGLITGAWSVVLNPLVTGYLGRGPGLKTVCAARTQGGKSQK

Usually IC50 stands for the concentration that inhibits the measured activity by half. Low values mean higher potency, high ones lower potency. Usually AUC(0-t) stands for exposure summed from dosing to a finite time, without extrapolation to infinity. Read a low AUC(0-t) as less exposure. The clearance is the rate of elimination divided by the concentration. A higher clearance goes with efficient removal. For orientation: Cmax means the maximum level reached in the sampled fluid or tissue. Broadly, the EC50 is the concentration giving half of the maximal effect. As usually defined, the MRT is a mean duration of stay, worked out from the concentration-time curve. With `CC#C[C@@H](CC(=O)O)c1ccc(OC[C@H]2COc3ccc(Cl)cc3O2)cc1`, the IC50 in [1] was more than 100 µM; in [6], more than 40 µM; in series [7], 60.5 µM; in series [12] it was 84.7 µM; in [14] it was more than 100 µM; in series [22], more than 100 µM. In addition, the AUC(0-t) in series [2] turned out to be 656 µg·h/mL. Also, the clearance in series [3] turned out to be 0.17 mL/min/kg. Besides, the maximum concentration (Cmax) in series [4] was determined as 9310 ng/mL; in series [10], 47800 ng/mL. Further, the half-life in [5] was 16.1 h. The EC50 in [8] is 0.046 µM; in [13], more than 100 µM. The Activity entry in series [9], in series [11], in [15], in series [18] and in series [20] was “Non-Toxic” in each case. The outcome in [16] was inactive. Also, the outcome in series [17] and in series [19] was Active. In series [21], the MRT stood at 17.9 h.
